ASAP1 GAP inh: inhibitors of human ASAP1 ArfGAP activity, primary screen, biochemical, fluorescence polarization; Arf-GAP with SH3 domain, ANK repeat and PH domain-containing protein 1 (Homo sapiens), …; ASAP1-stimulated ARF1 GTP hydrolysis, GDP FP detection; inhibition, % at 16.5 µM; actives 0.19% (n = 360,000); AID 624377, 2012; in the data active = inhibition above about 25%;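 also: 0% = vehicle with enzyme and substrate and 100% = no enzyme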
Target sequence (Q9ULH1 325-724 limits assumed): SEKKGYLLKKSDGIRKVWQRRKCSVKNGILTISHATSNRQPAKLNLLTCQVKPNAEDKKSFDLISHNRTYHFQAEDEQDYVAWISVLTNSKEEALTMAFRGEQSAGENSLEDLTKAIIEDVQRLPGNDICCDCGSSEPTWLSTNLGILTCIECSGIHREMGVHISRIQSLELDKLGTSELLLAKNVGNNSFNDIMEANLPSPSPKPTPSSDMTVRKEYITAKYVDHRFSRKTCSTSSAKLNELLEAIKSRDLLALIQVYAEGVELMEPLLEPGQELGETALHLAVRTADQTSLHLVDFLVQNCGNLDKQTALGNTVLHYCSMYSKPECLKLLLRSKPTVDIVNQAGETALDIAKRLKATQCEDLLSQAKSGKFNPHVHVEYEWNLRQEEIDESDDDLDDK
SMARCA2 act: SMARCA2 (BRM) function activators, primary screen, cell-based, luminescence, high throughput; MG213 cells, MMTV-luciferase reporter, dexamethasone, overnight; activation, % at 9.1 µM; actives 1% (n = 370,000); AID 652017, 2013; in the data active = activation above about 7.8%;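 also: 0% = vehicle wells and 100% = reference activator wells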
ARFGAP1 inhibitor: inhibitors of rat ARFGAP1 GAP activity, primary screen, biochemical, fluorescence polarization, GDP tracer; ADP-ribosylation factor GTPase-activating protein 1 (Rattus norvegicus), Q62848; actives 0.26% (n = 360,000); AID 651572, 2012; Arfgap1-stimulated ARF1 GTP hydrolysis, GDP FP detection; inhibition, % at 16.5 µM;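 active = inhibition above a per-plate limit, mean inhibition of low control wells plus 3 SD, cut at about 25% in these data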;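 also: 0% = DMSO wells with enzyme and 100% = wells lacking Arfgap1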
Target sequence (Q62848 1-136 limits assumed): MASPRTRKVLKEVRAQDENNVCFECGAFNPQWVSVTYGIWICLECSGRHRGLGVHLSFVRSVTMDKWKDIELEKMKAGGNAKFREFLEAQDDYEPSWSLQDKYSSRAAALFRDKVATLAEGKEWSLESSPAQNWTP
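Replicates: Single well per compound | Assay system: Truncated rat Arfgap1 GAP domain | Control set: No-Arfgap1 wells (100%) versus DMSO full-reaction wells (0%) | Times: Enzyme reaction 120 min at 25 °C after 20 min preincubation | Reagent: Human ARF1(Δ1-17)-GTP substrate | Measured by: Tracer-displacement fluorescence polarization with EDTA stop, 620/688 nm | Measure: Percent inhibition of Arfgap1-stimulated GTP hydrolysis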
esBAF inh: Bmi1 luciferase reporter increase in mESCs, primary screen, esBAF inhibitor project, mouse ES cells, Bmi1 luciferase knock-in, single point. actives 2% (n = 350,000). AID 602393, 2012. 24 h; 100% = twice the neutral-well signal. reporter increase, % at 12.5 µM; in the data active = activation above about 40%; inconclusive = no clear call, values can overlap the other calls;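 also: 0% = median of the plate's neutral control wells and 100% = double that signal; a rise in the Bmi1 reporter signal indicates esBAF inhibition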
* marks the source's active call; other numbers are inactive results. A selection: hits, their analogues and other compounds. The true share with any hit is near 2.6%.

What do the screens show for `O=[N+]([O-])c1ccc(Sc2cccc3cccnc23)c([N+](=O)[O-])c1`?
ASAP1 GAP inh: -2.0; SMARCA2 act: -10.8; ARFGAP1 inhibitor: -5.0; esBAF inh: 12.2

What do the screens show for `O=C(Nc1ccc(-c2nc3ccccc3s2)cc1)c1cc(-n2cnnc2)ccc1Cl`?
ASAP1 GAP inh: 5.7; SMARCA2 act: -4.2; ARFGAP1 inhibitor: 8.6; esBAF inh: 59.8*

How did C/C(=N\NC(=O)c1ccc2c(c1)OCO2)c1ccc2c(c1)OCO2 do in these assays?
ASAP1 GAP inh: 8.1; SMARCA2 act: 4.7; ARFGAP1 inhibitor: 0.2; esBAF inh: 52.1*

How did O=C(C[C@H]1CC[C@H]2[C@@H](COC[C@H](O)CN2CC2CC2)O1)NCc1ccc(Cl)cc1 do in these assays?
esBAF inh: -6.8

What do the screens show for `Cc1cccn2c(NC(=O)c3cccs3)c(-c3ccccc3)nc12`?
ASAP1 GAP inh: -5.9; SMARCA2 act: 7.9*; ARFGAP1 inhibitor: 8.9

How did O=C(Nc1cccc(Cl)c1)Nc1ccc2c(c1)OCO2 do in these assays?
ASAP1 GAP inh: 1.9; SMARCA2 act: 4.8; ARFGAP1 inhibitor: 3.1; esBAF inh: 58.0*

Results for CCC(=O)N1C[C@@H](C)[C@H](OC)CN(C)C(=O)c2cc(NC(=O)c3cnccn3)ccc2OC[C@@H]1C ?
esBAF inh: 1.8

Results for CCCNC(=O)N1C[C@H](C)[C@H](OC)CN(C)C(=O)c2cc(NS(C)(=O)=O)ccc2OC[C@H]1C ?
esBAF inh: -8.2

What do the screens show for `COc1ccc(-c2ccc(C(=O)Nc3ccccc3)c3occc23)c(C)c1`?
ASAP1 GAP inh: -0.3; SMARCA2 act: -4.4; ARFGAP1 inhibitor: 2.6; esBAF inh: 85.6*

Results for Cc1ccc(S(=O)(=O)NNC(=O)Nc2ccc(Cl)cc2)cc1 ?
ASAP1 GAP inh: 9.7; SMARCA2 act: 8.8*; ARFGAP1 inhibitor: 5.1; esBAF inh: -0.5

Results for O=C(Nc1ccccc1)N[C@H]1CC[C@H](CCn2cc(C3(O)CCCC3)nn2)O[C@@H]1CO ?
esBAF inh: 3.0

What do the screens show for `CCOC(=O)c1[nH]c(C)c(C(=O)OCC(=O)N2CCc3ccccc32)c1C`?
ASAP1 GAP inh: 5.5; SMARCA2 act: -2.7; ARFGAP1 inhibitor: 9.5; esBAF inh: 6.9

What do the screens show for `C[C@@H]1CN([C@@H](C)CO)C(=O)c2cc(NS(=O)(=O)c3ccc(F)cc3)ccc2O[C@H]1CN(C)C(=O)NC1CCCCC1`?
esBAF inh: 3.8

How did COc1ccc(-c2ccc3c(c2)[C@@H]2[C@@H](CCN2C(=O)CN2CCOCC2)[C@@H](CO)N3)cc1 do in these assays?
esBAF inh: 48.6*

Results for CCOC(=O)c1c(C)oc2c1C(=O)c1ccccc1C2=O ?
ASAP1 GAP inh: 3.6; SMARCA2 act: 1.8; ARFGAP1 inhibitor: -0.9; esBAF inh: 49.2*

How did Cc1cc(-c2ccccc2)n(-c2ccccc2)n1 do in these assays?
ASAP1 GAP inh: 10.3; SMARCA2 act: 3.1; ARFGAP1 inhibitor: 3.1; esBAF inh: 51.3*

How did COc1ccc(-c2ccc(C(=O)Nc3ccc4c(c3)OCO4)c3occc23)c(C)c1 do in these assays?
ASAP1 GAP inh: 15.0; SMARCA2 act: -1.5; ARFGAP1 inhibitor: -0.8; esBAF inh: 59.2*

What do the screens show for `CC(C)C#Cc1ccc2c(c1)O[C@H](CN(C)Cc1cccnc1)[C@@H](C)CN([C@H](C)CO)S2(=O)=O`?
esBAF inh: 6.7

What do the screens show for `C[C@@H]1CN([C@@H](C)CO)C(=O)c2cccc(NC(=O)Nc3ccc(C(F)(F)F)cc3)c2O[C@H]1CN(C)C(=O)Nc1ccccc1`?
esBAF inh: -0.2

Results for CCn1c(C)nc2cc(C(=O)N/N=C/c3ccccc3)ccc21 ?
ASAP1 GAP inh: -3.3; SMARCA2 act: 3.2; ARFGAP1 inhibitor: -9.3; esBAF inh: 42.9*

Results for CCCNC(=O)c1oc2ccc3c(c2c1C)C=CC(C)(C)O3 ?
ASAP1 GAP inh: 3.4; SMARCA2 act: 1.4; ARFGAP1 inhibitor: 10.9; esBAF inh: 55.6*

How did Brc1ccc(-c2csc(-c3c[nH]c4ccccc34)n2)cc1 do in these assays?
ASAP1 GAP inh: -0.1; SMARCA2 act: 4.9; ARFGAP1 inhibitor: -0.8; esBAF inh: 67.1*

What do the screens show for `C[C@@H](NC(=O)C[C@@H]1C[C@@H]2c3cc(NC(=O)CC4CC4)ccc3O[C@@H]2[C@@H](CO)O1)c1ccccc1`?
esBAF inh: -2.4

What do the screens show for `Cc1ccc2c(C)c(C(=O)N(C)C(C)c3ccon3)oc2c1C` (configuration not stated)?
ASAP1 GAP inh: -8.7; SMARCA2 act: 5.3; ARFGAP1 inhibitor: 9.8; esBAF inh: 51.3*

Results for N#CCc1nc(CSc2nc3ccccc3s2)cs1 ?
ASAP1 GAP inh: 7.7; SMARCA2 act: 4.2; ARFGAP1 inhibitor: 13.7; esBAF inh: 61.9*

Results for O=C(CCCc1ccccc1)Nc1ccccc1C(F)(F)F ?
ASAP1 GAP inh: 9.7; SMARCA2 act: 0.7; ARFGAP1 inhibitor: -15.5; esBAF inh: 71.5*

Results for COc1cccc(/C=C2\CCC(C3CCCC3)C2=O)c1OC (configuration not stated) ?
ASAP1 GAP inh: 6.8; SMARCA2 act: 4.7; ARFGAP1 inhibitor: -2.8; esBAF inh: 67.4*

Results for C[C@@H]1CCCCO[C@H](CN(C)C(=O)c2ccncc2)[C@@H](C)CN([C@@H](C)CO)C(=O)c2cc(N(C)C)ccc2O1 ?
esBAF inh: -4.7

Results for Cc1cc(C(=O)N/N=C/c2cn(C)nc2C)c2ccccc2n1 ?
ASAP1 GAP inh: 0.4; SMARCA2 act: -2.7; ARFGAP1 inhibitor: 14.9; esBAF inh: -8.2

How did CC(=O)Nc1ccc2c(c1)C(=O)N(C)[C@H]1CC[C@H](CC(=O)NC3CCCCC3)O[C@H]1CO2 do in these assays?
esBAF inh: -1.2

What do the screens show for `Cc1cccc(-c2cc3nc(-c4ccccc4)cc(=O)n3[nH]2)c1`?
ASAP1 GAP inh: 13.4; SMARCA2 act: 5.2; ARFGAP1 inhibitor: 2.0; esBAF inh: 16.6

Results for COC(=O)c1ccc(COC(=O)c2[nH]c(C)c(C(C)=O)c2C)o1 ?
ASAP1 GAP inh: -3.9; SMARCA2 act: -2.0; ARFGAP1 inhibitor: -3.8; esBAF inh: -5.9

What do the screens show for `COc1ccccc1OCC(=O)Nc1ccc2c(c1)OCCO2`?
ASAP1 GAP inh: 1.1; SMARCA2 act: 2.4; ARFGAP1 inhibitor: 5.3; esBAF inh: 44.5*

How did COC(=O)C(=Cc1ccc(OCc2ccc([N+](=O)[O-])cc2)c(OC)c1)C(=O)OC do in these assays?
ASAP1 GAP inh: -0.5; SMARCA2 act: -1.0; ARFGAP1 inhibitor: 7.0; esBAF inh: 73.8*

Results for N#Cc1c(/N=C/c2cc(Br)cs2)sc2c1CCC2 ?
ASAP1 GAP inh: -0.3; SMARCA2 act: 0.9; ARFGAP1 inhibitor: 3.0; esBAF inh: 78.5*

Results for Cc1cc(C(=O)N(C)CC2CCCN(CCc3ccc(F)cc3)C2)c(C)o1 (configuration not stated) ?
ASAP1 GAP inh: 15.1; SMARCA2 act: 2.9; ARFGAP1 inhibitor: 9.8; esBAF inh: -5.6

What do the screens show for `Clc1ccc(-c2nc3ccccc3[nH]2)cn1`?
ASAP1 GAP inh: 6.4; SMARCA2 act: 3.0; ARFGAP1 inhibitor: 1.2; esBAF inh: 49.8*

What do the screens show for `COc1ccc(OC)c(N=CC2=C(O)CC(C)(C)CC2=O)c1`?
ASAP1 GAP inh: -7.4; SMARCA2 act: 0.1; ARFGAP1 inhibitor: 14.7; esBAF inh: 2.4

How did CCCCSC(=O)Nc1ccccc1 do in these assays?
ASAP1 GAP inh: 1.6; SMARCA2 act: 4.1; ARFGAP1 inhibitor: 4.9; esBAF inh: 50.1*

Screening results: PubChem, several laboratories
